Source: ChEMBL document CHEMBL4342528, “Discovery of a First-in-Class Protein Arginine Methyltransferase 6 (PRMT6) Covalent Inhibitor” (J Med Chem, 2020)
Active and inactive are the calls of the source. The calls are words filed in the database; no cut-off is given here.

Columns and labels:
[1] = biological target: Protein arginine N-methyltransferase 6 (Homo sapiens, UniProt Q96LA8); test: Inhibition of PRMT6 (unknown origin) assessed as reduction in incorporation of [3H]-labeled methyl group into biotinylated substrate using [3H-SAM] at 10 uM incubated for 1 hr by scintillation proximity assay
Protein arginine N-methyltransferase 6, sequence (Q96LA8 whole entry, looked up): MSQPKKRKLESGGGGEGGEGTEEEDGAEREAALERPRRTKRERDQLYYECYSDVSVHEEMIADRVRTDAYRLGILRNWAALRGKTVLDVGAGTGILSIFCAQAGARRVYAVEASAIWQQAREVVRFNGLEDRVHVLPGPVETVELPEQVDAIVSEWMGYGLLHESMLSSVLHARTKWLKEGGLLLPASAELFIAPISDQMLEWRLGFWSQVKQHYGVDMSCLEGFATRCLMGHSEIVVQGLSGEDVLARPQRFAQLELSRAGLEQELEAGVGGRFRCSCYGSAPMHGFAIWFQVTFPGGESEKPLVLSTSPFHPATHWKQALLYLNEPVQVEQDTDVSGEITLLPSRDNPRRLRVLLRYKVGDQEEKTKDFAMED
Outline: (§1)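 Panel of 33 methyltransferases (22 PKMTs, 3 DNMTs, 8 PRMTs), each tested at 10 and 50 μM compound. Activity was read as ³H-methyl transfer from ³H-SAM in a radiometric assay done as previously described.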

[2] = biological target: T1, Histone-arginine methyltransferase CARM1 (Homo sapiens) (UniProt Q86X55); test: Covalent binding affinity to human PRMT4 assessed as covalent adduct. formation at 300 uM pre-incubated for 1 hr by mass spectrometry
T1 sequence (whole entry): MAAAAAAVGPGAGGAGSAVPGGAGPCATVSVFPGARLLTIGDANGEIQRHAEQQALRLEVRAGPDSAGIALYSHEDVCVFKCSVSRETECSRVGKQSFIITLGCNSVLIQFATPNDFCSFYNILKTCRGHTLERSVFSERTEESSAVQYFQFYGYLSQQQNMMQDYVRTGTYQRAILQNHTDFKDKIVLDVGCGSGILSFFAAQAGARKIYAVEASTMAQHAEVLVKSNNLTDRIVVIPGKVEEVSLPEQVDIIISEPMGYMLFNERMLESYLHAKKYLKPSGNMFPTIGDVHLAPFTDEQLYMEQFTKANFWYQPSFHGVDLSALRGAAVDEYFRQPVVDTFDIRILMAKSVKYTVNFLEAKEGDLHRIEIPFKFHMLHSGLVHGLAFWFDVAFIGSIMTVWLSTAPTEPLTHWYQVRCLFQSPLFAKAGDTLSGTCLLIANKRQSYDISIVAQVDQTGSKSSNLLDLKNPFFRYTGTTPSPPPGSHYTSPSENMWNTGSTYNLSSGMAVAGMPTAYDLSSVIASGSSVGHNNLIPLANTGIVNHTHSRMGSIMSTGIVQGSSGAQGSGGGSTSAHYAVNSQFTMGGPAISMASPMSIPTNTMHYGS
Outline: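 PRMT protein at 15 μM was incubated 1 h at room temperature with a 20-fold molar excess of inhibitor (300 μM). The reaction was quenched with 0.1% aqueous TFA, separated by HPLC (5–95% acetonitrile in water) and analysed by ESI time-of-flight LC/MS for protein–ligand adduct mass.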

Homo sapiens = organism: Homo sapiens; test: Selectivity index, ratio of IC50 for human PRMT4 to IC50 for human PRMT6
[3] = biological target: T1, Histone-arginine methyltransferase CARM1 (Homo sapiens); test: Inhibition of PRMT4 in human MCF7 cells assessed as reduction in BAF155 asymmetric dimethylation at 0.2 to 20 uM incubated for 2 days; assay type: cell-based
[4] = biological target: T2, Protein arginine N-methyltransferase 3 (Homo sapiens, UniProt O60678); test: Inhibition of PRMT3 (unknown origin) assessed as reduction in incorporation of [3H]-labeled methyl group into biotinylated substrate using [3H-SAM] at 10 uM incubated for 1 hr by scintillation proximity assay; outline: as §1
T2 sequence (O60678 2-531 limits assumed): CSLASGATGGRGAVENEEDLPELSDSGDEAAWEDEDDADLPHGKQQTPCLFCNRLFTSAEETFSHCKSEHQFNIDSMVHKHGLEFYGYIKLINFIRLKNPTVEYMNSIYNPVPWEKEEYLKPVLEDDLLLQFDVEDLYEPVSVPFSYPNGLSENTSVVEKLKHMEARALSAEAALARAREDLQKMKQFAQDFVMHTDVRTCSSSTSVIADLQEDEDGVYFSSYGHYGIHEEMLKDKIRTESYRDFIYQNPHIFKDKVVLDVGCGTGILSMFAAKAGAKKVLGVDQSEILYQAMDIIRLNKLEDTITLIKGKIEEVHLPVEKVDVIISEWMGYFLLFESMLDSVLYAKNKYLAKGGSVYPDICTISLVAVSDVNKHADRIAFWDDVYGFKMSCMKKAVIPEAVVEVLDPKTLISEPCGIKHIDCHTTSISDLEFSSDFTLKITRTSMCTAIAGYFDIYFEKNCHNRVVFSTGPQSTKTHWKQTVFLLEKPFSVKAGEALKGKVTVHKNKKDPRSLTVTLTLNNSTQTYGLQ

[5] = biological target: T1, Histone-arginine methyltransferase CARM1 (Homo sapiens); test: Inhibition of PRMT4 (unknown origin) assessed as reduction in incorporation of [3H]-labeled methyl group into biotinylated substrate using [3H-SAM] at 10 uM incubated for 1 hr by scintillation proximity assay; outline: as §1
[6] = biological target: Protein arginine N-methyltransferase 8 (Homo sapiens, UniProt Q9NR22); test: Inhibition of PRMT8 (unknown origin) assessed as reduction in incorporation of [3H]-labeled methyl group into biotinylated substrate using [3H-SAM] at 10 uM incubated for 1 hr by scintillation proximity assay; outline: as §1
Protein arginine N-methyltransferase 8, sequence (Q9NR22 2-394 limits assumed): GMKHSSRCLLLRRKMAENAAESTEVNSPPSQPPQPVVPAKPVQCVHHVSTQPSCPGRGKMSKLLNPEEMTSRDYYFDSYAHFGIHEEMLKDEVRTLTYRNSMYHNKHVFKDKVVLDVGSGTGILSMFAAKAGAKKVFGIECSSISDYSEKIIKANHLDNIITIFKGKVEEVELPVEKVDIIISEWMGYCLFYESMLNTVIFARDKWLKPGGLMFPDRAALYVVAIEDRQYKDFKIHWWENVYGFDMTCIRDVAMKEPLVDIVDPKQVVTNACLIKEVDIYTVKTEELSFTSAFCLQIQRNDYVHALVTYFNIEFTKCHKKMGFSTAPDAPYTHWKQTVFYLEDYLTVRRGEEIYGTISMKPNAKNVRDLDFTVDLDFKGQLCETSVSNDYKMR

[7] = biological target: Protein arginine N-methyltransferase 9 (Homo sapiens) (UniProt Q6P2P2); test: Inhibition of PRMT9 (unknown origin) assessed as reduction in incorporation of [3H]-labeled methyl group into biotinylated substrate using [3H-SAM] at 10 uM incubated for 1 hr by scintillation proximity assay; outline: as §1
[8] = biological target: Histone-lysine N-methyltransferase EHMT2 (Homo sapiens) (UniProt Q96KQ7); test: Inhibition of G9a (unknown origin) assessed as reduction in incorporation of [3H]-labeled methyl group into biotinylated substrate using [3H-SAM] at 10 uM incubated for 1 hr by scintillation proximity assay; outline: as §1
[9] = biological target: Histone-lysine N-methyltransferase SUV39H2 (Homo sapiens) (UniProt Q9H5I1); test: Inhibition of SUV39H2 (unknown origin) assessed as reduction in incorporation of [3H]-labeled methyl group into biotinylated substrate using [3H-SAM] at 10 uM incubated for 1 hr by scintillation proximity assay
[10] = biological target: N-lysine methyltransferase KMT5A (Homo sapiens) (UniProt Q9NQR1); test: Inhibition of SETD8 (unknown origin) assessed as reduction in incorporation of [3H]-labeled methyl group into biotinylated substrate using [3H-SAM] at 10 uM incubated for 1 hr by scintillation proximity assay; outline: as §1
[11] = biological target: Histone-lysine N-methyltransferase 2A (Homo sapiens) (UniProt Q03164); test: Inhibition of MLL1 (unknown origin) assessed as reduction in incorporation of [3H]-labeled methyl group into biotinylated substrate using [3H-SAM] at 10 uM incubated for 1 hr by scintillation proximity assay; outline: as §1
[12] = biological target: Histone-lysine N-methyltransferase EZH2 (Homo sapiens) (UniProt Q15910); test: Inhibition of PRC2 (unknown origin) assessed as reduction in incorporation of [3H]-labeled methyl group into biotinylated substrate using [3H-SAM] at 10 uM incubated for 1 hr by scintillation proximity assay; outline: as §1
[13] = biological target: Histone-lysine N-methyltransferase SETD2 (Homo sapiens) (UniProt Q9BYW2); test: Inhibition of SETD2 (unknown origin) assessed as reduction in incorporation of [3H]-labeled methyl group into biotinylated substrate using [3H-SAM] at 10 uM incubated for 1 hr by scintillation proximity assay; outline: as §1
Histone-lysine N-methyltransferase SETD2 (Homo sapiens), sequence (Q9BYW2 whole entry): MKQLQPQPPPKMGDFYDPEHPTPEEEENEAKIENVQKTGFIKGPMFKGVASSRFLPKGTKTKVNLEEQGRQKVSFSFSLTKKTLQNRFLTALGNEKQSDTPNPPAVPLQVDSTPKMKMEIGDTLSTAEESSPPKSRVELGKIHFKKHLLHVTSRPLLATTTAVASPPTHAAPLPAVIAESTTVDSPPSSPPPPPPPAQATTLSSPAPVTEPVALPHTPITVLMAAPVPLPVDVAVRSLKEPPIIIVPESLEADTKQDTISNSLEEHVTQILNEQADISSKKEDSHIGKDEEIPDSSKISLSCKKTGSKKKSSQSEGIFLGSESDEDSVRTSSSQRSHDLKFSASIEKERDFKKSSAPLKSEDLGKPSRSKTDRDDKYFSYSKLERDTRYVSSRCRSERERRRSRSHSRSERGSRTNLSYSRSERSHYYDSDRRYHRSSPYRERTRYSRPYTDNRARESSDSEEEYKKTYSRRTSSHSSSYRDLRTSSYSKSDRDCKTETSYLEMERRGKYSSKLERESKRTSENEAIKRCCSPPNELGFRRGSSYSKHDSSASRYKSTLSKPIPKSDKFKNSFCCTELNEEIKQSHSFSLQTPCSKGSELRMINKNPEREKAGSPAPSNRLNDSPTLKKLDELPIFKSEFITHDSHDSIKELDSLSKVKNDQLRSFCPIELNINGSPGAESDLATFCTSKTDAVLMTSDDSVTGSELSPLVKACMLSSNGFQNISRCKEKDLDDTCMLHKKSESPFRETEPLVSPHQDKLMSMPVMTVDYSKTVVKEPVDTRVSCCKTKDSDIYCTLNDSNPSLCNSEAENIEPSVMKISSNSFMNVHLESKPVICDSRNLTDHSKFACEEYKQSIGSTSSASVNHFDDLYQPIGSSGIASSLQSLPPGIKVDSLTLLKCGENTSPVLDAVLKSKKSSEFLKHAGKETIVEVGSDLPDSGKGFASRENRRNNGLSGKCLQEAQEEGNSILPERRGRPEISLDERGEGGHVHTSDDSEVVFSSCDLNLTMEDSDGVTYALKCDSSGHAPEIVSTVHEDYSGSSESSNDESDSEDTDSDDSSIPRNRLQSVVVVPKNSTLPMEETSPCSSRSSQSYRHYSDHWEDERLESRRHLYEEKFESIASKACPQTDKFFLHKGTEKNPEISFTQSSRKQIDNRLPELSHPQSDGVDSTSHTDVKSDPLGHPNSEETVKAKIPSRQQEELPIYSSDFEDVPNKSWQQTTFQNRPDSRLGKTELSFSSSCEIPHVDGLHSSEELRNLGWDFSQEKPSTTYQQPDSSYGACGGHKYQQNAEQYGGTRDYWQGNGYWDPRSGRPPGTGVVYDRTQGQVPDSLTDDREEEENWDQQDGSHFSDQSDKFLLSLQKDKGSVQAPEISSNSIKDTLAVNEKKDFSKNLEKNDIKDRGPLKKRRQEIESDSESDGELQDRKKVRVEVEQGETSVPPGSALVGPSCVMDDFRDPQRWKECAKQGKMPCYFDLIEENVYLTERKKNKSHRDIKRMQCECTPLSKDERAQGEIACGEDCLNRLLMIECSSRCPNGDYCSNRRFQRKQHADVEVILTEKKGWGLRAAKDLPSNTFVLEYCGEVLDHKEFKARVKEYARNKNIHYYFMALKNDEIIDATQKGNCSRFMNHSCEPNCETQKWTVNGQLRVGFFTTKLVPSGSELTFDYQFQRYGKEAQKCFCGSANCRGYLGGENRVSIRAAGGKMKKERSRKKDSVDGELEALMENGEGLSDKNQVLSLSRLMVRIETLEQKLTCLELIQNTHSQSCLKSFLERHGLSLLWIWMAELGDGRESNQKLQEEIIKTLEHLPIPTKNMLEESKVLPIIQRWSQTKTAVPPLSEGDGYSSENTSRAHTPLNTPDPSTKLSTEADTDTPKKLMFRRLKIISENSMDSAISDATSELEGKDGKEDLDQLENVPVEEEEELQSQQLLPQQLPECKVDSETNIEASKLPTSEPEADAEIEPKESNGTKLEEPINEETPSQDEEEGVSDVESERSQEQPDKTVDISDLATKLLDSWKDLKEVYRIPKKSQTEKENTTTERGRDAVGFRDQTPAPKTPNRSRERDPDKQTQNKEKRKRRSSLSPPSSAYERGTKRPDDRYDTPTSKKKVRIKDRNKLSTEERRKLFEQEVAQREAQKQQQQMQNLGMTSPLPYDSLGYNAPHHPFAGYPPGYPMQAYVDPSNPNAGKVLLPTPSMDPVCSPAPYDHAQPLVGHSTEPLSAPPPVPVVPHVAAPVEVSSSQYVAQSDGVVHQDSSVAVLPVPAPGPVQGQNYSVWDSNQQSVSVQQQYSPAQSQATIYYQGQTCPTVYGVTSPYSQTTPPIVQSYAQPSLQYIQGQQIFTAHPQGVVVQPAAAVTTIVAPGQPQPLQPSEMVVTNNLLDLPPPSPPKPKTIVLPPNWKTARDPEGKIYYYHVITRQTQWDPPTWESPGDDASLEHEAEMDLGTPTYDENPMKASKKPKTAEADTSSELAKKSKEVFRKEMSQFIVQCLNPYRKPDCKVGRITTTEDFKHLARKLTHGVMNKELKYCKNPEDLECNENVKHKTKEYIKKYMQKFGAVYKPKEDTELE

[14] = biological target: Histone-lysine N-methyltransferase SMYD3 (Homo sapiens) (UniProt Q9H7B4); test: Inhibition of SMYD3 (unknown origin) assessed as reduction in incorporation of [3H]-labeled methyl group into biotinylated substrate using [3H-SAM] at 10 uM incubated for 1 hr by scintillation proximity assay; outline: as §1
Histone-lysine N-methyltransferase SMYD3 (Homo sapiens), sequence (Q9H7B4 whole entry): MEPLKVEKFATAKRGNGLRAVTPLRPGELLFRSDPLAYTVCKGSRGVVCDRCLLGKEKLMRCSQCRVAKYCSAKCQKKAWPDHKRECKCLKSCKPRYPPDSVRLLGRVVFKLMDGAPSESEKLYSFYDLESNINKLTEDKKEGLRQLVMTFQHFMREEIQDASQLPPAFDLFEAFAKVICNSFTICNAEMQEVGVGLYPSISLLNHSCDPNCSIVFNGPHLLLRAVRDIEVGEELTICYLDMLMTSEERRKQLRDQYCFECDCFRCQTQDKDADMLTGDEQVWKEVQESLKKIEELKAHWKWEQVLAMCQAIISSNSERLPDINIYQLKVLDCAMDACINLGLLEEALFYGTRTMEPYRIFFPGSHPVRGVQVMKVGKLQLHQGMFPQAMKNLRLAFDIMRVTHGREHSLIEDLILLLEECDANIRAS

[15] = biological target: Histone-lysine N-methyltransferase NSD2 (Homo sapiens) (UniProt O96028); test: Inhibition of NSD2 (unknown origin) at 10 uM using [3H-SAM] and nucleosome as substrate incubated for 1 hr by scintillation proximity assay; outline: as §1
[16] = biological target: Histone-lysine N-methyltransferase ASH1L (Homo sapiens) (UniProt Q9NR48); test: Inhibition of ASH1L (unknown origin) at 10 uM using [3H-SAM] and nucleosome as substrate incubated for 1 hr by scintillation proximity assay; outline: as §1
[17] = biological target: T2, Protein arginine N-methyltransferase 3; test: Inhibition of PRMT3 (unknown origin) assessed as reduction in incorporation of [3H]-labeled methyl group into biotinylated substrate using [3H-SAM] at 50 uM incubated for 1 hr by scintillation proximity assay relative to control; outline: as §1
[18] = biological target: Protein arginine N-methyltransferase 7 (Homo sapiens) (UniProt Q9NVM4); test: Inhibition of PRMT7 (unknown origin) at 50 uM assessed as reduction in incorporation of [3H]-labeled methyl group into biotinylated substrate using [3H-SAM] at 50 uM incubated for 1 hr by scintillation proximity assay relative to control; outline: as §1
Protein arginine N-methyltransferase 7 (Homo sapiens), sequence (Q9NVM4 whole entry): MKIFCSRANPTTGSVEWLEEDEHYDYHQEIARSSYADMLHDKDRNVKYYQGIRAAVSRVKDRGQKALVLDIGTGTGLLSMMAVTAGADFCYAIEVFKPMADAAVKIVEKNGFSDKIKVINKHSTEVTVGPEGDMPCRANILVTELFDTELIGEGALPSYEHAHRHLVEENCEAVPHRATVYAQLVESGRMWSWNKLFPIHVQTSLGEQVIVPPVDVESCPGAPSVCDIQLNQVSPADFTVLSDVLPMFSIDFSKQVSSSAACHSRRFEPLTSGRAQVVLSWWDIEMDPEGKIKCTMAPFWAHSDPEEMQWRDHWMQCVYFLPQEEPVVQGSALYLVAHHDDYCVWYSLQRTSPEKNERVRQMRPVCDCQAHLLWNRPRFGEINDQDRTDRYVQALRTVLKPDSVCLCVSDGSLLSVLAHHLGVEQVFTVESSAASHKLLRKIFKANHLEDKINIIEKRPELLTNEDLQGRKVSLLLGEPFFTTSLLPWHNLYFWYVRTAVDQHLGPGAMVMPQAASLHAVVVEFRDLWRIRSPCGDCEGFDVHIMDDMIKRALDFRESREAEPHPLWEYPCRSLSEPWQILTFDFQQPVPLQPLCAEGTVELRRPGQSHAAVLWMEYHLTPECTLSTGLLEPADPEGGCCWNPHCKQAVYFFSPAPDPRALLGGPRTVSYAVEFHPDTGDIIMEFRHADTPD

SMILES: C=CC(=O)Nc1cccc(-c2c[nH]cc2CN(C)CCN)c1
- inhibition [1]: > 90%
- Activity [2]: inactive
- Ratio IC50 (Homo sapiens): 27
- inhibition [3]: inactive
- inhibition [4]: > 90%
- inhibition [5]: > 90%
- inhibition [6]: > 90%
- inhibition [7]: inactive
- inhibition [8]: inactive
- inhibition [9]: inactive
- inhibition [10]: inactive
- inhibition [11]: inactive
- inhibition [12]: inactive
- inhibition [13]: inactive
- inhibition [14]: inactive
- inhibition [15]: inactive
- inhibition [16]: inactive
- inhibition [17]: > 50%
- inhibition [18]: > 50%
